Converted amounts (≈) assume the structure as drawn.
Experiments:
Candida albicans [1] = experiment: Antifungal activity against Candida albicans 579A strain; type: functional
Summary of the method: (§1)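 MIC determined by microtiter broth dilution in yeast nitrogen base with 0.05% glucose. Inoculum came from an overnight plate culture, at a final 5×10^4 cfu/mL. Plates were incubated at 35 °C for 24-48 h. MIC was taken as the lowest drug concentration completely inhibiting visible growth. 10231, 442 and 579A are clinical isolates; 38247 is a nonclinical amphotericin-resistant strain.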

Candida albicans [2] = experiment: Antifungal activity against Candida albicans CCH442 strain; type: functional; summary of the method: as §1
Candida albicans [3] = experiment: Antifungal activity against Candida albicans 38247 strain; type: functional; summary of the method: as §1
Candida albicans [4] = experiment: Antifungal activity against Candida albicans 10231 strain; type: functional; summary of the method: as §1
Rattus norvegicus [5] = experiment: plasma concentration of total radio activity 30 minutes after intravenous administration in rats; type: ADME, organism-based; settings: in vivo, 0.5 h
Summary of the method: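 Rats given a single 5 mg/kg iv dose of 14C-labelled compound (~15 μCi each) in ethanol/propylene glycol/saline (20:35:45). At 30 min, one male and two female rats were anesthetized with CO2 and bled by cardiac puncture. Plasma was separated from heparinized blood by centrifugation at 4 °C for 15 min. Duplicate aliquots were counted by liquid scintillation with quench correction.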

Rattus norvegicus [6] = experiment: % of the total radioactive dose of compound present in the 0-24 hour urine after a single 5 mg/kg dose administered intravenously in rats; type: ADME, organism-based; parameters: dose 5 mg/kg, route intravenous; settings: in vivo, iv
Summary of the method: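 14C-benzylic-labelled compound mixed with unlabelled material, given once iv at 5 mg/kg (~15 μCi per rat) as a 5 mg/mL solution in ethanol/propylene glycol/saline (20:35:45). Urine and feces collected daily for 3 days from two rats. Duplicate urine aliquots counted by liquid scintillation with quench correction. Fecal homogenates oxidized to 14CO2 before counting.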

| SMILES | MIC (Candida albicans [1]) [µg/mL] | MIC (Candida albicans [2]) [µg/mL] | MIC (Candida albicans [3]) [µg/mL] | MIC (Candida albicans [4]) [µg/mL] | Plasma concentration (Rattus norvegicus [5]) [ug equiv ml-1] | Excretion (Rattus norvegicus [6]) [%] |
| --- | --- | --- | --- | --- | --- | --- |
| [O-][S+](c1ccccc1)N(Cc1ccccc1)Sc1ccccc1 (stereo not drawn) | > 100 | > 100 | 50 (≈ 147 µM) | > 100 | – | – |
| [O-][S+]1c2ccccc2SN1Cc1c(F)cccc1F (stereo not drawn) | 0.78 (≈ 2.62 µM) | 1.56 (≈ 5.25 µM) | 1.56 (≈ 5.25 µM) | 0.78 (≈ 2.62 µM) | – | – |
| [O-][S+]1c2ccccc2SN1Cc1ccc(F)c(F)c1 (stereo not drawn) | 1.56 (≈ 5.25 µM) | 1.56 (≈ 5.25 µM) | 3.12 (≈ 10.5 µM) | 1.56 (≈ 5.25 µM) | – | – |
| Cc1cccc2c1[S+]([O-])N(Cc1ccccc1)S2 (stereo not drawn) | 0.78 (≈ 2.83 µM) | 1.56 (≈ 5.66 µM) | 1.56 (≈ 5.66 µM) | 0.78 (≈ 2.83 µM) | – | – |
| CC(C)(C)CCN1Sc2ccccc2[S+]1[O-] (stereo not drawn) | 3.12 (≈ 12.2 µM) | 1.56 (≈ 6.11 µM) | – | 1.56 (≈ 6.11 µM) | – | – |
| Cc1ccc(C)c2c1SN(Cc1ccccc1)[S+]2[O-] (stereo not drawn) | 3.12 (≈ 10.8 µM) | 3.12 (≈ 10.8 µM) | 25 (≈ 86.4 µM) | 1.56 (≈ 5.39 µM) | – | – |
| CCCCCCCCCCCCCCCCN1Sc2ccccc2[S+]1[O-] (stereo not drawn) | > 100 | > 100 | > 100 | > 100 | – | – |
| c1ccc(CN2Sc3ccccc3S2)cc1 | 6.25 (≈ 25.5 µM) | 12.5 (≈ 50.9 µM) | 25 (≈ 102 µM) | 6.25 (≈ 25.5 µM) | – | – |
| [O-][S+]1c2ccccc2SN1Cc1ccccc1 (stereo not drawn) | – | – | – | – | 4.6 | 88 |
| [O-][S+]1c2ccccc2SN1c1ccc2c(c1)OCO2 (stereo not drawn) | 25 (≈ 85.8 µM) | 25 (≈ 85.8 µM) | 25 (≈ 85.8 µM) | 12.5 (≈ 42.9 µM) | – | – |
| [O-][S+]1c2c(F)c(F)c(F)c(F)c2SN1Cc1ccccc1 (stereo not drawn) | 6.25 (≈ 18.8 µM) | 12.5 (≈ 37.5 µM) | 12.5 (≈ 37.5 µM) | 6.25 (≈ 18.8 µM) | – | – |
| c1ccc2c(c1)SN(C1CC1)S2 | 25 (≈ 128 µM) | 50 (≈ 256 µM) | 50 (≈ 256 µM) | 25 (≈ 128 µM) | – | – |
| CC(c1ccccc1)N1Sc2ccccc2[S+]1[O-] (stereo not drawn) | 1.56 (≈ 5.66 µM) | 1.56 (≈ 5.66 µM) | 3.12 (≈ 11.3 µM) | 1.56 (≈ 5.66 µM) | – | – |
| [O-][S+]1c2ccccc2SN1C(c1ccccc1)c1ccccc1 (stereo not drawn) | 6.25 (≈ 18.5 µM) | 12.5 (≈ 37 µM) | 25 (≈ 74.1 µM) | 25 (≈ 74.1 µM) | – | – |
| [O-][S+]1c2ccccc2SN1CC1CCCCC1 (stereo not drawn) | 1.56 (≈ 5.83 µM) | 1.56 (≈ 5.83 µM) | 3.12 (≈ 11.7 µM) | 1.56 (≈ 5.83 µM) | – | – |
| [O-][S+]1c2ccccc2SN1Cc1ccc2ccccc2c1 (stereo not drawn) | 3.12 (≈ 10 µM) | 6.25 (≈ 20.1 µM) | 12.5 (≈ 40.1 µM) | 3.12 (≈ 10 µM) | – | – |
| [O-][S+]1c2ccccc2SN1CCc1ccncc1 (stereo not drawn) | 100 (≈ 362 µM) | 100 (≈ 362 µM) | 100 (≈ 362 µM) | 100 (≈ 362 µM) | – | – |
| C[C@@H]1[C@H](O)[C@@H](C)/C=C/C=C/C=C/C=C/C=C/C=C/C=C/[C@H](O[C@@H]2O[C@H](C)[C@@H](O)[C@H](N)[C@@H]2O)C[C@@H]2O[C@](O)(C[C@@H](O)C[C@@H](O)[C@H](O)CC[C@@H](O)C[C@@H](O)CC(=O)O[C@H]1C)C[C@H](O)[C@H]2C(=O)O [AMPHOTERICIN B] | 1.56 (≈ 1.69 µM) | 0.78 (≈ 0.844 µM) | 25 (≈ 27.1 µM) | 1.56 (≈ 1.69 µM) | – | – |

More lines, in order of falling MIC (Candida albicans [1]), values ahead:

| MIC (Candida albicans [1]) [µg/mL] | MIC (Candida albicans [2]) [µg/mL] | MIC (Candida albicans [3]) [µg/mL] | MIC (Candida albicans [4]) [µg/mL] | Plasma concentration (Rattus norvegicus [5]) [ug equiv ml-1] | Excretion (Rattus norvegicus [6]) [%] | SMILES |
| --- | --- | --- | --- | --- | --- | --- |
| 100 (≈ 414 µM) | 100 (≈ 414 µM) | 50 (≈ 207 µM) | 100 (≈ 414 µM) | – | – | CCC(CC)N1Sc2ccccc2[S+]1[O-] (stereo not drawn) |
| 100 (≈ 237 µM) | > 100 | > 100 | 100 (≈ 237 µM) | – | – | CCCCCCCC/C=C/CCCCCCCCN1Sc2ccccc2[S+]1[O-] (stereo not drawn) |
| 100 (≈ 353 µM) | 25 (≈ 88.2 µM) | 25 (≈ 88.2 µM) | 25 (≈ 88.2 µM) | – | – | [O-][S+]1c2ccccc2SN1c1ccc(F)c(F)c1 (stereo not drawn) |
| 25 (≈ 62.4 µM) | 50 (≈ 125 µM) | 12.5 (≈ 31.2 µM) | 50 (≈ 125 µM) | – | – | [O-][S+]1c2c(F)c(F)c(N3CCOCC3)c(F)c2SN1Cc1ccccc1 (stereo not drawn) |
| 12.5 (≈ 40.9 µM) | 25 (≈ 81.8 µM) | 50 (≈ 164 µM) | 6.25 (≈ 20.5 µM) | – | – | [O-][S+]1c2ccccc2SN1C12CC3CC(CC(C3)C1)C2 (stereo not drawn) |
| 12.5 (≈ 35.6 µM) | 12.5 (≈ 35.6 µM) | 3.12 (≈ 8.88 µM) | 12.5 (≈ 35.6 µM) | – | – | COc1cc(CN2Sc3ccccc3[S+]2[O-])cc(OC)c1OC (stereo not drawn) |
| 12.5 (≈ 45.4 µM) | 25 (≈ 90.8 µM) | 25 (≈ 90.8 µM) | 12.5 (≈ 45.4 µM) | – | – | Cc1cccc2c1SN(Cc1ccccc1)[S+]2[O-] (stereo not drawn) |
| 3.12 (≈ 9.77 µM) | 3.12 (≈ 9.77 µM) | 3.12 (≈ 9.77 µM) | 3.12 (≈ 9.77 µM) | – | – | COCC(Cc1ccccc1)N1Sc2ccccc2[S+]1[O-] (stereo not drawn) |
| 3.12 (≈ 15.8 µM) | 12.5 (≈ 63.3 µM) | 25 (≈ 127 µM) | 3.12 (≈ 15.8 µM) | – | – | CCCN1Sc2ccccc2S1 |
| 0.78 (≈ 2.79 µM) | 0.78 (≈ 2.79 µM) | 1.56 (≈ 5.58 µM) | 0.78 (≈ 2.79 µM) | – | – | [O-][S+]1c2ccc(F)cc2SN1Cc1ccccc1 (stereo not drawn) |
| 0.78 (≈ 2.68 µM) | 0.78 (≈ 2.68 µM) | 3.12 (≈ 10.7 µM) | 0.78 (≈ 2.68 µM) | – | – | COc1ccc2c(c1)SN(Cc1ccccc1)[S+]2[O-] (stereo not drawn) |

From ChEMBL document CHEMBL1127338, “Synthesis and antifungal activity of 1,3,2-benzodithiazole S-oxides” (J Med Chem, 1994)
